These results are taken from ChEMBL document CHEMBL5154784, “Design, Synthesis, Biological Evaluation, and Computational Studies of Novel Ureidopropanamides as Formyl Peptide Receptor 2 (FPR2) Agonists to Target the Resolution of Inflammation in Central Nervous System Disorders” (J Med Chem, 2022).

The target in data set [1] is T1, N-formyl peptide receptor 2 (Homo sapiens, UniProt P25090).
T1 sequence (P25090 whole entry): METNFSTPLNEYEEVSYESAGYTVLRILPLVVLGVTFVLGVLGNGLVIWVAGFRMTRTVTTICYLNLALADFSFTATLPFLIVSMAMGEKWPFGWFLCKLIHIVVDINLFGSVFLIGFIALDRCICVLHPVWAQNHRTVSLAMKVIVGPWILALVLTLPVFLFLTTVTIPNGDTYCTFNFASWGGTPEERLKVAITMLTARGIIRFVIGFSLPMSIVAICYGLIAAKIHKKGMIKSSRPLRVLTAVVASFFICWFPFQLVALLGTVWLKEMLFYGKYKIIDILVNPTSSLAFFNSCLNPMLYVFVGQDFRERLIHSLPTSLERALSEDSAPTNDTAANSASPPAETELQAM
The experiment in a line: Antagonist activity at human FPR2 transfected in human HL-60 cells assessed as inhibition of WKYMVM-induced intracellular calcium mobilization preincubated for 10 mins followed by WKYMVM addition measured every 5 seconds for 240 secs by Fluo-4-AM dye based fluorescence assay. Format: functional, cell-based. A digest of the protocol: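 Fluo-4-loaded FPR2-HL60 cells pre-incubated 10 min with compound (1% DMSO final), then challenged with 5 nM WKYMVM. Maximum change over baseline taken as response. IC50 by four-parameter logistic regression of at least 5–6 point curves.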
In general terms: Calcium assays in cells follow changes in intracellular calcium, usually with a dye or a luminescent sensor.

The target in data set [2] is T1, N-formyl peptide receptor 2. The experiment in a line: Agonist activity at human FPR2 transfected in human HL-60 cells assessed as increase in calcium mobilization measured every 5 seconds for 240 secs by Fluo-4-AM dye based fluorescence assay. Format: functional, cell-based.
Data set [3] is described as follows: Metabolic stability in rat liver microsomes assessed as compound remaining at 10 uM preincubated for 10 mins followed by NADPH addition and measured after 30 mins by HPLC analysis. The following applies: time 40 min, read-out: Stability. Format: ADME, Microsome. A digest of the protocol:
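Rat liver microsomes (1.0 mg/mL protein), compound 10 μM final in 100 mM potassium phosphate pH 7.4, pre-incubated 10 min at 37 °C, then NADPH regenerating system added. After 30 min, % parent remaining by HPLC-DAD (C18, MeOH/H2O 80:20) versus incubation without NADPH system.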
In general terms: Liver microsomes are vesicles of endoplasmic reticulum, rich in cytochrome P450 enzymes.

Data set [4] in a line: Cytotoxicity against mouse N9 cells assessed as reduction in cell viability incubated for 48 hrs by MTT assay. Format: toxicity, cell-based. A digest of the protocol:
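MTT 0.5 mg/mL added for 3–4 h at 37 °C, formazan dissolved in DMSO/EtOH 1:1, absorbance read at 570 and 630 nm. Mean ± SD from at least two to three experiments in triplicate.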

The target of data set [5] is T2, N-formyl peptide receptor 2 (Homo sapiens) (UniProt P25090).
T2 sequence (whole entry): T1 sequence (P25090 whole entry)
The experiment in a line: Agonist activity at human FPR2 transfected in HL-60 cells assessed as induction of intracellular calcium ions mobilization using WKYMVM as substrate preincubated for 10 mins followed by substrate addition and measured every 5 seconds for 240 secs by Fluo-4-AM dye based fluorescent assay relative to control. Format: functional, cell-based. The following applies: filed as agonist.

In the next data set the target is T3, fMet-Leu-Phe receptor (Homo sapiens, UniProt P21462).
T3 sequence (P21462 whole entry): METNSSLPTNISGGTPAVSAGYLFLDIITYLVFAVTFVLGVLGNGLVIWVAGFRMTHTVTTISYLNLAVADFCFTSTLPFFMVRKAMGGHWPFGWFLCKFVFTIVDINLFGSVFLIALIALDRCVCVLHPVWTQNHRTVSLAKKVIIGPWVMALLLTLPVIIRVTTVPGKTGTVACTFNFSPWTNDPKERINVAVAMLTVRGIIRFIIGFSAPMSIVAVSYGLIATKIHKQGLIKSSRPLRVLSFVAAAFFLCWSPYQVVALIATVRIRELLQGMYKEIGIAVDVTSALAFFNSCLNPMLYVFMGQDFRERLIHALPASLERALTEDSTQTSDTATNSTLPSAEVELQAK
The data set can be described thus: Agonist activity at human FPR1 transfected in human HL-60 cells assessed as increase in calcium mobilization measured every 5 seconds for 240 secs by Fluo-4-AM dye based fluorescence assay. Format: functional, cell-based.

The nature of data set [6]: Cytotoxicity against mouse N9 cells assessed as reduction in cell viability by measuring LDH release at 0.5 to 5 uM incubated for 24 hrs by LDH assay. Format: toxicity, cell-based. Particulars: n9, 24 h, dose 0.5-5 µM. The essentials:
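N9 cells (2 × 10^4/well) given compound at 0.5 or 5 μM, alone or with LPS (E. coli O111:B4, 100 ng/mL) added 30 min later, for 24 h at 37 °C. Released LDH measured in supernatant (30 min, room temperature, 490/630 nm). Expressed as % of untreated cells, mean ± SEM, at least three experiments in triplicate.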
Background: LDH in the medium is a marker of cell lysis.

For the molecule `CC1(C)CN(C(=O)[C@H](Cc2ccc(C#N)cc2)NC(=O)Nc2ccc(F)cc2)c2ccccc21`, the IC50 (as a rule, the midpoint of a concentration-inhibition curve) in data set [1] turned out to be 2.7 µM. Also, in data set [2], the EC50 (commonly the midpoint of the concentration-response curve) stood at 2.3 µM.
In the case of `N#Cc1ccc(C[C@H](NC(=O)Nc2ccc(F)cc2)C(=O)N2CCc3ccc(F)cc3C2)cc1`, the remaining at 0.5 h, 10 µM in data set [3] came to 8%. In addition, the IC50 in data set [1] came out at 0.26 µM. For the same molecule, the EC50 in data set [2] came out at 0.45 µM.
On to `N#Cc1ccc(C[C@@H](NC(=O)Nc2ccc(F)cc2)C(=O)N2CCc3ccccc32)cc1`, for which the remaining at 0.5 h, 10 µM in data set [3] amounted to 14%. Also, the half-maximal inhibitory concentration (IC50) in data set [1] worked out at 3.9 µM. Moreover, the EC50 in data set [2] stood at 5.6 µM.
Take `N#Cc1ccc(C[C@@H](NC(=O)Nc2ccc(F)cc2)C(=O)N2Cc3ccc(F)cc3C2)cc1`: the remaining at 0.5 h, 10 µM in data set [3] came to 72%. The EC50 in data set [2] was 7.2 µM; at fMet-Leu-Phe receptor it was 5.6 µM. The EC50 at 48 h in data set [4] was determined as 9.44 µM. Moreover, the Efficacy in data set [5] was determined as 45%.
For the molecule `N#Cc1ccc(C[C@H](NC(=O)Nc2ccc(F)cc2)C(=O)N2Cc3ccccc3C2)cc1`, the remaining at 0.5 h, 10 µM in data set [3] is 31%. The IC50 in data set [1] turned out to be 4.4 µM. For the same molecule, the half-maximal effective concentration (EC50) in data set [2] was 0.34 µM. For the same molecule, the Activity result in data set [6] is reported as “Non-Toxic”.
`CC1(C)CN(C(=O)[C@H](Cc2ccc(C#N)cc2)NC(=O)Nc2ccc(F)cc2)Cc2cc(F)ccc21`: the remaining at 0.5 h, 10 µM in data set [3] was 34%. Further, the IC50 in data set [1] is 0.6 µM. The EC50 in data set [2] amounted to 1.6 µM.
In the case of `N#Cc1ccc(C[C@@H](NC(=O)Nc2ccc(F)cc2)C(=O)N2CCc3cc(F)ccc32)cc1`, the IC50 in data set [1] came out at 3.4 µM. Moreover, the concentration giving a half-maximal response (EC50) in data set [2] turned out to be 0.41 µM; on fMet-Leu-Phe receptor, 1.8 µM. The EC50 at 48 h in data set [4] is 23.8 µM. Further, the Efficacy in data set [5] is 90%.
For the molecule `N#Cc1ccc(C[C@@H](NC(=O)Nc2ccc(F)cc2)C(=O)N2CCc3ccc(F)cc32)cc1`, in data set [3], the remaining at 0.5 h, 10 µM was 28%. In addition, the Activity result in data set [6] is reported as “Toxic”.
As for `N#Cc1ccc(C[C@@H](NC(=O)Nc2ccc(F)cc2)C(=O)N2CCCCC2)cc1`, the remaining at 0.5 h, 10 µM in data set [3] was determined as 25%. In addition, the IC50 in data set [1] was 49.3 µM. For the same molecule, the concentration giving a half-maximal response (EC50) in data set [2] worked out at 13.4 µM.
On to `N#Cc1ccc(C[C@H](NC(=O)Nc2ccc(F)cc2)C(=O)N2CCc3ccccc3C2)cc1`, for which, in data set [3], the remaining at 0.5 h, 10 µM is 6%. Moreover, the IC50 in data set [1] is 0.03 µM. In addition, the EC50 in data set [2] is 0.24 µM. In addition, the Activity result in data set [6] was “Non-Toxic”.
In the case of `N#Cc1ccc(C[C@H](NC(=O)Nc2ccc(F)cc2)C(=O)N2CCc3cccnc32)cc1`, the remaining at 0.5 h, 10 µM in data set [3] was 14%. In data set [1], the IC50 is 0.14 µM. Moreover, the EC50 in data set [2] amounted to 0.16 µM.
For the molecule `N#Cc1ccc(C[C@H](NC(=O)Nc2ccc(F)cc2)C(=O)N2CCCCC2)cc1`, in data set [1], the IC50 came out at 12 µM. The EC50 in data set [2] amounted to 0.98 µM.
For `N#Cc1ccc(C[C@@H](NC(=O)Nc2ccc(F)cc2)C(=O)N2CCc3ccccc3C2)cc1`, the remaining at 0.5 h, 10 µM in data set [3] stood at 4%. In addition, in data set [1], the 50% inhibitory concentration (IC50) was found to be 3.5 µM. Also, the EC50 in data set [2] is 1.3 µM.
With `N#Cc1ccc(C[C@H](NC(=O)Nc2ccc(F)cc2)C(=O)N2Cc3ccc(F)cc3C2)cc1`, in data set [1], the IC50 came to 4.4 µM. Besides, the EC50 in data set [2] was determined as 1.7 µM; on fMet-Leu-Phe receptor it was 3.3 µM. For the same molecule, the EC50 at 48 h in data set [4] was 18.2 µM. In data set [5], the Efficacy came out at 70%.
Consider `N#Cc1ccc(C[C@@H](NC(=O)Nc2ccc(F)cc2)C(=O)N2CCc3ccc(F)cc3C2)cc1`, for which the remaining at 0.5 h, 10 µM in data set [3] was found to be 14%. Moreover, the IC50 in data set [1] stood at 0.24 µM. Also, the EC50 in data set [2] worked out at 0.62 µM.
On the same counts, the results for `CC1(C)CN(C(=O)[C@@H](Cc2ccc(C#N)cc2)NC(=O)Nc2ccc(F)cc2)c2ccccc21` are 65%, 16.4 µM and 6.9 µM.
In the case of `N#Cc1ccc(C[C@@H](NC(=O)Nc2ccc(F)cc2)C(=O)N2Cc3ccccc3C2)cc1`, in data set [3], the remaining at 0.5 h, 10 µM worked out at 15%. In data set [2], the EC50 worked out at 19.3 µM.
As to `N#Cc1ccc(C[C@@H](NC(=O)Nc2ccc(F)cc2)C(=O)N2CCc3cccnc32)cc1`, the remaining at 0.5 h, 10 µM in data set [3] stood at 10%. Moreover, in data set [1], the IC50 worked out at 1.2 µM. In addition, the EC50 in data set [2] stood at 1.1 µM.
